Article PMC3946399 (Molecular pharmaceutics, 2013)
Like-named read-outs stand apart in the source and are kept apart here. Values belong to the compound of their own block, whether it stands above or below them.

What was measured:
HL60/MX2 cells [1] = assay: cells; format: cell-based
SERCA [2] = assay: Evaluation of synergy in SERCA ATPase assay; format: biochemical, rabbit
HL60/MX2 cells [3] = format: cell-based; settings: ratio of IC50 in HL60 and HL60/MX2
SERCA [4] = settings: cited from earlier work
SERCA1a = SERCA1a (Oryctolagus cuniculus, UniProt P04191); format: biochemical, rabbit; settings: for pKATP(reg) / pKATP(cat): pCa 5.4; for pKATP(reg): control 3.30 ± 0.08; for pKATP(cat): control 4.99 ± 0.07
Summary of the method: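 Ca2+-dependent ATPase activity was measured in light SR vesicles from fast-twitch skeletal muscle of New Zealand white rabbits, using an NADH-linked coupled assay. Buffer was 5 mM MgCl2, 100 mM KCl, 1 mM EGTA (free Ca2+ set by EGTA buffering), 0.4 mM NADH, 10 IU/mL LDH, 10 IU/mL PK, 7 ug/mL A23187, 50 mM MOPS pH 7.0. Compounds were added in 1% DMSO final. Runs were at 37 °C in duplicate or triplicate, and rates were taken from A340 decay.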

[5] = in combination with (−)-CXL017 at fixed molar ratio, CI<0.9 synergy

Chain of SERCA1a (P04191 1-994 isoform P04191-2): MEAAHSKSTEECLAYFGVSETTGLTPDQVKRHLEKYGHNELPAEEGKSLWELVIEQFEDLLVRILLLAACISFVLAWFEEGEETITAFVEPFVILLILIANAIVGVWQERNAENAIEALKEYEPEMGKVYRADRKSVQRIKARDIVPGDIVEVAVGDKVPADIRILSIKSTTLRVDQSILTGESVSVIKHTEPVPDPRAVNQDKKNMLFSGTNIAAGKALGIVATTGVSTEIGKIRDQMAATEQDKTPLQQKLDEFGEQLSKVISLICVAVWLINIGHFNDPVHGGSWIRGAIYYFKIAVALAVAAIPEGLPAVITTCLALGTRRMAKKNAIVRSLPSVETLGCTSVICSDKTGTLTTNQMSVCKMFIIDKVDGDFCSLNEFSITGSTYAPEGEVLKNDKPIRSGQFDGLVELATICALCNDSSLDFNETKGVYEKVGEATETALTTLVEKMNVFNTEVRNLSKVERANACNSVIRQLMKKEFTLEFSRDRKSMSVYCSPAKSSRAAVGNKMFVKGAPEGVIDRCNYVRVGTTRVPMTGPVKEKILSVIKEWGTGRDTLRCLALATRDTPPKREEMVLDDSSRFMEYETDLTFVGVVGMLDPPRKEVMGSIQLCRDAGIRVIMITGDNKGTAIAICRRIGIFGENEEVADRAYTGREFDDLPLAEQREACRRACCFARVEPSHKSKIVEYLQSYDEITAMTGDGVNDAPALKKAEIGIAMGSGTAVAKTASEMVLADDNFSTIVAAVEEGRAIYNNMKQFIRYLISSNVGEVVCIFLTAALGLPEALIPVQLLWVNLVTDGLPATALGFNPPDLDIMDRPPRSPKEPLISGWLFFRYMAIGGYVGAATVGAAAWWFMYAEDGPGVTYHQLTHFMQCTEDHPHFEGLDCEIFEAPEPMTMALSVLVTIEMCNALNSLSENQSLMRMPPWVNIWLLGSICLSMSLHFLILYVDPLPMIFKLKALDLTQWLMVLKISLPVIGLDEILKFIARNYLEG

Compound: CCOC(=O)CC1C(C(=O)OCC)=C(N)Oc2ccc(-c3cc(OC)cc(OC)c3)cc21 (single isomer, unassigned; (-)) [(−)-CXL017]
cell viability (HL60/MX2 cells [1]; 6.25 µM): 47% | combination index (CI) (SERCA [2]; (−)-CXL017 with each of the known SERCA inhibitors (TG, CPA, BHQ)): < 0.9

Compound: CC(C)(C)c1cc(O)c(C(C)(C)C)cc1O [BHQ, 2,5-di-tert-butylhydroquinone]
combination index (CI) (SERCA [2]; [5]): 0.15–0.25 | selectivity for resistant cell line (HL60/MX2 over HL60) (HL60/MX2 cells [3]): 7.7 fold | dissociation constant (SERCA [4]): submicromolar

Compound: CC(=O)C1=C(O)[C@@H]2[C@H]3c4c[nH]c5cccc(c45)C[C@H]3C(C)(C)N2C1=O [CPA, cyclopiazonic acid]
combination index (CI) (SERCA [2]; [5]): 0.35–0.45 | selectivity for resistant cell line (HL60/MX2 over HL60) (HL60/MX2 cells [3]): 17 fold | dissociation constant (SERCA [4]): submicromolar

IC50 (SERCA1a): 25 ± 1 µM | pKATP(reg) (SERCA1a; 10 μM CXL017, varied ATP): 2.96 ± 0.07 | pKATP(cat) (SERCA1a; 10 μM CXL017, varied ATP): 3.92 ± 0.02 | pKATP(reg) (SERCA1a; 30 μM CXL017, varied ATP): 2.6 ± 0.1 | pKATP(cat) (SERCA1a; 30 μM CXL017, varied ATP): 3.99 ± 0.02 | effect on apparent Ca2+ affinity (pKCa) (SERCA1a; 10 or 30 μM CXL017): no significant effect | change in Vmax at catalytic and regulatory ATP sites (SERCA1a; 10 or 30 μM CXL017, varied ATP, two-site model): no significant change
Compound: CCOC(=O)CC1C(C(=O)OCC)=C(N)Oc2ccc(-c3cc(OC)cc(OC)c3)cc21 (stereo not shown) [CXL017, Ethyl 2-amino-6-(3,5-dimethoxyphenyl)-4-(2-ethoxy-2-oxoethyl)-4H-chromene-3-carboxylate]

Compound: C/C=C(/C)C(=O)O[C@H]1C(C)=C2[C@H]([C@@H]1OC(=O)CCCCCCC)[C@@](C)(OC(C)=O)C[C@H](OC(=O)CCC)[C@@]1(O)[C@H]2OC(=O)[C@@]1(C)O [TG, thapsigargin]
viability at 0.009375 µM (HL60/MX2 cells [1]; Homo sapiens, HL60/MX2, read-out: cell viability): 43% | combination index (CI) (SERCA [2]; [5]): 0.4–0.65 | selectivity for resistant cell line (HL60/MX2 over HL60) (HL60/MX2 cells [3]): 400 fold | dissociation constant (SERCA [4]): submicromolar
